Experimental data published in ChEMBL document CHEMBL4011658 (J Med Chem, 2017).
Values after ≈ are worked out from the molar mass of the structure shown. Active and inactive are the calls of the source. The calls are words filed in the database; no cut-off is given here. Residues, ends and D or L forms follow the SMILES beside them. *: point of attachment. Boc = CC(C)(C)OC(=O)*

How the values were obtained:
Escherichia coli = test: Antibacterial activity against Escherichia coli ATCC 35218 after 16 to 20 hrs by alamar blue dye based CLSI method; format: functional
[1] = Selectivity index, ratio of cytotoxicity against human SKOV3 cells to IC50 for Cryptococcus neoformans ATCC 90113; format: toxicity, cell-based; conditions: read-out: Selectivity Index
[2] = Selectivity index, ratio of cytotoxicity against African green monkey VERO cells to IC50 for Cryptococcus neoformans ATCC 90113; format: toxicity, cell-based; conditions: read-out: Selectivity Index
Staphylococcus aureus [3] = test: Antibacterial activity against Staphylococcus aureus ATCC 29213 after […] hrs by alamar blue dye based CLSI method; format: functional
Staphylococcus aureus [4] = test: Antibacterial activity against methicillin-resistant Staphylococcus aureus ATCC 33591 after 16 to 20 hrs by alamar blue dye based CLSI method; format: functional
[5] = Selectivity index, ratio of cytotoxicity against human SKOV3 cells to IC50 for Staphylococcus aureus ATCC 29213; format: toxicity, cell-based; conditions: read-out: Selectivity Index
Summary of the method: (§1)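 Selectivity index is the ratio CTX/IC50. For CTX, cells were seeded at 25 000 per well and grown 24 h, then exposed to peptide up to 10 μg/mL for 48 h, with viability by neutral red uptake. […] The inoculum was 5 × 10^5 CFU/mL, with OD530 read before and after incubation.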

[6] = Selectivity index, ratio of cytotoxicity against human SK-MEL cells to IC50 for Staphylococcus aureus ATCC 29213; format: toxicity, cell-based; conditions: read-out: Selectivity Index; summary of the method: as §1
[7] = Selectivity index, ratio of cytotoxicity against human BT549 cells to IC50 for Cryptococcus neoformans ATCC 90113; format: toxicity, cell-based; conditions: read-out: Selectivity Index
Cryptococcus neoformans [8] = test: Antifungal activity against Cryptococcus neoformans ATCC 90113 after 70 to 74 hrs by alamar blue dye based CLSI method; format: functional
Vero = test: Cytotoxicity against African green monkey Vero cells assessed as reduction in cell viability after 48 hrs by neutral red uptake assay; format: cell-based; conditions: chlorocebus sabaeus
Summary of the method: (§2)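 Cells seeded at 25 000 per well and grown 24 h to confluence, then exposed to peptides up to 10 μg/mL for 48 h; viability by modified neutral red uptake; doxorubicin positive control, DMSO negative control.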

[9] = Selectivity index, ratio of cytotoxicity against African green monkey VERO cells to IC50 for methicillin-resistant Staphylococcus aureus ATCC 33591; format: toxicity, cell-based; conditions: read-out: Selectivity Index
Summary of the method: (§3)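 Selectivity index is the ratio CTX/IC50. For CTX, cells were seeded at 25 000 per well and grown 24 h, then given peptide up to 10 μg/mL for 48 h, with neutral red uptake read-out. […] OD530 was read before and after 16−20 h at 35 °C.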

Candida = test: Antifungal activity against Candida; format: functional
LLC-PK1 = test: Cytotoxicity against pig LLC-PK1 cells assessed as reduction in cell viability after 48 hrs by neutral red uptake assay; format: cell-based, Sus scrofa; conditions: llc-pk1, 48 h; summary of the method: as §2
[10] = Selectivity index, ratio of cytotoxicity against African green monkey VERO cells to IC50 for Staphylococcus aureus ATCC 29213; format: toxicity, cell-based; conditions: read-out: Selectivity Index; summary of the method: as §1
[11] = Selectivity index, ratio of cytotoxicity against human SK-MEL cells to IC50 for Cryptococcus neoformans ATCC 90113; format: toxicity, cell-based; conditions: read-out: Selectivity Index
[12] = Selectivity index, ratio of cytotoxicity against human SK-MEL cells to IC50 for methicillin-resistant Staphylococcus aureus ATCC 33591; format: toxicity, cell-based; conditions: read-out: Selectivity Index; summary of the method: as §3
[13] = Selectivity index, ratio of cytotoxicity against pig LLC-PK1 cells to IC50 for Cryptococcus neoformans ATCC 90113; format: toxicity, cell-based; conditions: read-out: Selectivity Index
[14] = Selectivity index, ratio of cytotoxicity against human SKOV3 cells to IC50 for methicillin-resistant Staphylococcus aureus ATCC 33591; format: toxicity, cell-based; conditions: read-out: Selectivity Index; summary of the method: as §3
[15] = Selectivity index, ratio of cytotoxicity against pig LLC-PK1 cells to IC50 for methicillin-resistant Staphylococcus aureus ATCC 33591; format: toxicity, cell-based; conditions: read-out: Selectivity Index; summary of the method: as §3
SK-MEL = test: Cytotoxicity against human SK-MEL cells assessed as reduction in cell viability after 48 hrs by neutral red uptake assay; format: cell-based; summary of the method: as §2
[16] = Selectivity index, ratio of cytotoxicity against human BT549 cells to IC50 for Staphylococcus aureus ATCC 29213; format: toxicity, cell-based; conditions: read-out: Selectivity Index; summary of the method: as §1
Aspergillus = test: Antifungal activity against Aspergillus; format: functional
[17] = Selectivity index, ratio of cytotoxicity against human BT549 cells to IC50 for methicillin-resistant Staphylococcus aureus ATCC 33591; format: toxicity, cell-based; conditions: read-out: Selectivity Index; summary of the method: as §3
[18] = Selectivity index, ratio of cytotoxicity against pig LLC-PK1 cells to IC50 for Staphylococcus aureus ATCC 29213; format: toxicity, cell-based; conditions: read-out: Selectivity Index; summary of the method: as §1
SK-OV-3 = test: Cytotoxicity against human SKOV3 cells assessed as reduction in cell viability after 48 hrs by neutral red uptake assay; format: cell-based; conditions: sk-ov-3, 48 h; summary of the method: as §2
BT-549 = test: Cytotoxicity against human BT549 cells assessed as reduction in cell viability after 48 hrs by neutral red uptake assay; format: cell-based; conditions: bt-549, 48 h; summary of the method: as §2
Cryptococcus neoformans [19] = test: Antifungal activity against Cryptococcus neoformans ATCC 350 after 70 to 74 hrs by alamar blue dye based CLSI method; format: functional
Cryptococcus neoformans [20] = test: Fungicidal activity against Cryptococcus neoformans ATCC 350 at antifungal MIC after 4 hrs by time kill assay; format: functional
Cryptococcus neoformans [21] = test: Fungicidal activity against Cryptococcus neoformans ATCC 350 at 0.89 ug/ml after 4 hrs by time kill assay; format: functional
Cryptococcus neoformans [22] = test: Induction of membrane permeabilization in Cryptococcus neoformans ATCC 350 after 1 hr using FITC labeled compound by confocal microscopic analysis; format: functional

Compound	Activity (Escherichia coli)	selectivity ratio [1]	selectivity ratio [2]	IC50 (Staphylococcus aureus [3])	MBC (Staphylococcus aureus [3])	MIC (Staphylococcus aureus [3])	IC50 (Staphylococcus aureus [4])	MBC (Staphylococcus aureus [4])	MIC (Staphylococcus aureus [4])	selectivity ratio [5]	IC50 (Cryptococcus neoformans [8])	MFC (Cryptococcus neoformans [8])	MIC (Cryptococcus neoformans [8])	Activity (Vero)	Activity (Candida)	Activity (LLC-PK1)	Activity (SK-MEL)	Activity (Aspergillus)	Activity (SK-OV-3)	Activity (BT-549)	other results
COC(=O)[C@H](Cc1c[nH]c(-c2ccc(C(C)(C)C)cc2)n1)NC(=O)[C@H](Cc1c[nH]c2ccccc12)NC(=O)[C@@H](N)Cc1c[nH]c(-c2ccc(C(C)(C)C)cc2)n1	inactive	> 12	> 12	4.33 mg/L (≈ 5.72 µM)	> 20 mg/L	10 mg/L (≈ 13.2 µM)	6.71 mg/L (≈ 8.86 µM)	> 20 mg/L	> 20 mg/L	> 2.3	0.83 mg/L (≈ 1.1 µM)	1.25 mg/L (≈ 1.65 µM)	1.25 mg/L (≈ 1.65 µM)	> 10 µg/mL	inactive	> 10 µg/mL	> 10 µg/mL	inactive	> 10 µg/mL	> 10 µg/mL	selectivity ratio [6]: > 2.3; selectivity ratio [7]: > 12; selectivity ratio [9]: > 1.49; selectivity ratio [10]: > 2.3; selectivity ratio [11]: > 12; selectivity ratio [12]: > 1.49; selectivity ratio [13]: > 12; selectivity ratio [14]: > 1.49; selectivity ratio [15]: > 1.49; selectivity ratio [16]: > 2.3; selectivity ratio [17]: > 1.49; selectivity ratio [18]: > 2.3
CC(C)(C)c1ccc(-c2nc(C[C@H](NC(=O)[C@H](Cc3c[nH]c4ccccc34)NC(=O)[C@@H](N)Cc3c[nH]c(-c4ccc(C(C)(C)C)cc4)n3)C(=O)NCc3ccccc3)c[nH]2)cc1	inactive	> 3.8	> 3.8	3.72 mg/L (≈ 4.47 µM)	20 mg/L (≈ 24 µM)	10 mg/L (≈ 12 µM)	6.7 mg/L (≈ 8.05 µM)	> 20 mg/L	> 20 mg/L	> 2.68	2.6 mg/L (≈ 3.12 µM)	5 mg/L (≈ 6.01 µM)	5 mg/L (≈ 6.01 µM)	> 10 µg/mL	inactive	> 10 µg/mL	> 10 µg/mL	inactive	> 10 µg/mL	> 10 µg/mL	selectivity ratio [6]: > 2.68; selectivity ratio [7]: > 3.8; selectivity ratio [9]: > 1.49; selectivity ratio [10]: > 2.68; selectivity ratio [11]: > 3.8; selectivity ratio [12]: > 1.49; selectivity ratio [13]: > 3.8; selectivity ratio [14]: > 1.49; selectivity ratio [15]: > 1.49; selectivity ratio [16]: > 2.68; selectivity ratio [17]: > 1.49; selectivity ratio [18]: > 2.68
CC(C)(C)OC(=O)N[C@@H](Cc1c[nH]c(-c2ccccc2)n1)C(=O)N[C@@H](Cc1c[nH]c2ccccc12)C(=O)N[C@@H](Cc1c[nH]c(-c2ccccc2)n1)C(=O)NCc1ccccc1	inactive	> 7.1	> 7.1	7.6 mg/L (≈ 9.27 µM)	> 20 mg/L	> 20 mg/L	10.5 mg/L (≈ 12.8 µM)	> 20 mg/L	> 20 mg/L	> 1.3	1.4 mg/L (≈ 1.71 µM)	2.5 mg/L (≈ 3.05 µM)	2.5 mg/L (≈ 3.05 µM)	> 10 µg/mL	inactive	> 10 µg/mL	> 10 µg/mL	inactive	> 10 µg/mL	> 10 µg/mL	selectivity ratio [6]: > 1.3; selectivity ratio [7]: > 7.1; selectivity ratio [10]: > 1.3; selectivity ratio [11]: > 7.1; selectivity ratio [13]: > 7.1; selectivity ratio [16]: > 1.3; selectivity ratio [18]: > 1.3
OC(Cn1cncn1)(Cn1cncn1)c1ccc(F)cc1F [FLUCONAZOLE]	–	–	–	–	–	–	–	–	–	–	–	–	–	–	–	–	–	–	–	–	MIC (Cryptococcus neoformans [19]): 9.57 mg/L (≈ 31.2 µM)
COC(=O)[C@H](Cc1c[nH]cn1)NC(=O)[C@H](Cc1c[nH]c2ccccc12)NC(=O)[C@H](Cc1c[nH]cn1)NC(=O)OC(C)(C)C (Boc-His-Trp-His-OMe)	inactive	–	–	–	–	–	–	–	–	–	> 20 mg/L	–	–	> 10 µg/mL	inactive	> 10 µg/mL	> 10 µg/mL	inactive	> 10 µg/mL	> 10 µg/mL	Activity (Cryptococcus neoformans [20]): inactive
C[C@@H]1[C@H](O)[C@@H](C)/C=C/C=C/C=C/C=C/C=C/C=C/C=C/[C@H](O[C@@H]2O[C@H](C)[C@@H](O)[C@H](N)[C@@H]2O)C[C@@H]2O[C@](O)(C[C@@H](O)C[C@@H](O)[C@H](O)CC[C@@H](O)C[C@@H](O)CC(=O)O[C@H]1C)C[C@H](O)[C@H]2C(=O)O [AMPHOTERICIN B]	–	–	–	–	–	–	–	–	–	–	–	1.25 mg/L (≈ 1.35 µM)	1.25 mg/L (≈ 1.35 µM)	–	–	–	–	–	–	–	MIC (Cryptococcus neoformans [19]): 0.89 mg/L (≈ 0.963 µM); Activity (Cryptococcus neoformans [21]): Active
N[C@@H](Cc1c[nH]c(-c2ccccc2)n1)C(=O)N[C@@H](Cc1c[nH]c2ccccc12)C(=O)N[C@@H](Cc1c[nH]c(-c2ccccc2)n1)C(=O)NCc1ccccc1	inactive	–	–	–	–	–	–	–	–	–	> 20 mg/L	–	–	> 10 µg/mL	inactive	> 10 µg/mL	> 10 µg/mL	inactive	> 10 µg/mL	> 10 µg/mL	Activity (Cryptococcus neoformans [22]): inactive
